Counter-ions that a name gives are not always drawn.
How the values were obtained:
tubulin [1] = assay: Inhibition of [3H]dolastatin 10 binding to tubulin; parameters: species or system bovine; conditions: for Inhibition of binding of [3H]dolastatin 10, % inhibition ± SD: 10 µM tubulin, 10 µM radiolabeled ligand
In short: (§1)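 Radioligand binding in 0.1 M MES (pH 6.9) with 0.5 mM MgCl2, 10 µM tubulin (1.0 mg/mL), 10 µM radiolabeled ligand and inhibitors at different concentrations. Ligands were mixed before tubulin was added, then incubated 15 min at around 20 °C. Duplicate aliquots were run through Sephadex G-50 superfine syringe columns equilibrated in 0.1 M MES-0.5 mM MgCl2 (pH 6.9). At least two experiments per condition.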

bovine brain tubulin = assay: Inhibition of tubulin assembly; type: biochemical; conditions: for IC50: read-out: Inhibition of tubulin assembly IC50 ± SD, 10 µM bovine brain tubulin, 0.4 mM GTP, 30 °C, 20 min
In short: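 10 µM bovine brain tubulin in glutamate buffer was preincubated with varying test compound concentrations at 30 °C, then chilled to 0 °C. 0.4 mM GTP was added and the mixture rewarmed to 30 °C in a recording spectrophotometer. Assembly was followed as turbidity at 350 nm. IC50 is the concentration cutting assembly extent by 50% after 20 min.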

tubulin [2] = assay: Inhibition of [3H]vinblastine binding to tubulin; parameters: species or system bovine; conditions: for Inhibition of binding of [3H]vinblastine, % inhibition ± SD: 10 µM tubulin, 10 µM radiolabeled ligand
In short: as §1

tubulin [3] = assay: Inhibition of [3H]halichondrin B binding to tubulin; parameters: species or system bovine; conditions: for Inhibition of binding of [3H]halichondrin B, % inhibition ± SD: 10 µM tubulin, 10 µM radiolabeled ligand
In short: as §1

SEM cells = assay: Antiproliferative assay; type: cell-based; conditions: Homo sapiens, B-cell, 72 h, read-out: In vitro cytotoxic activity IC50, SEM
In short: (§2)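 Cells from ATCC. Jurkat and SEM were grown in RPMI-1640, and HeLa and HT-29 in DMEM, each with 115 units/mL penicillin G, 115 µg/mL streptomycin and 10% FBS. 8 × 10³ cells/well were seeded 18 h ahead (37 °C, 5% CO2). The medium was then replaced with test compound at several concentrations (10 mM DMSO stock) for 72 h at 37 °C. MTT read-out was at 560 nm; IC50 is 50% proliferation inhibition.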

Jurkat = assay: Antiproliferative assay; type: cell-based; conditions: Homo sapiens, 72 h, read-out: In vitro cytotoxic activity IC50, Jurkat
In short: as §2

HeLa = assay: Antiproliferative assay; type: cell-based; conditions: Homo sapiens, 72 h, read-out: In vitro cytotoxic activity IC50, HeLa
HT29 = assay: Antiproliferative assay; type: cell-based; conditions: Homo sapiens, HT-29, 72 h, read-out: In vitro cytotoxic activity IC50, HT29
[4] = test system: HeLa, HT29, SEM, and Jurkat tumor cells; assay: Cytotoxicity on tumor cell panel; type: cell-based, human
In short: as §2

Row | Compound | Inhibition of the binding of [3H]dolastatin 10 (in words) (tubulin [1]) | Inhibition of binding of [3H]dolastatin 10, % inhibition ± SD (tubulin [1]; inhibitor 5 µM) [%] | Inhibition of binding of [3H]dolastatin 10, % inhibition ± SD (tubulin [1]; inhibitor 20 µM) [%] | Inhibition of tubulin assembly (in words) (bovine brain tubulin) | IC50 (bovine brain tubulin) [nM] | Inhibition of the binding of [3H]vinblastine (in words) (tubulin [2]) | Inhibition of binding of [3H]vinblastine, % inhibition ± SD (tubulin [2]; inhibitor 5 µM) [%] | Inhibition of binding of [3H]vinblastine, % inhibition ± SD (tubulin [2]; inhibitor 20 µM) [%] | Inhibition of the binding of [3H]halichondrin B (in words) (tubulin [3]) | Inhibition of binding of [3H]halichondrin B, % inhibition ± SD (tubulin [3]; inhibitor 5 µM) [%] | Inhibition of binding of [3H]halichondrin B, % inhibition ± SD (tubulin [3]; inhibitor 20 µM) [%] | IC50 (SEM cells) [nM] | IC50 (Jurkat) [nM] | IC50 (HeLa) [nM] | IC50 (HT29) [nM] | Cytotoxic activity (in words) [4]
1 | CN[C@H](C(=O)N[C@H](C(=O)N(C)[C@H](/C=C(\C)C(=O)O)C(C)C)C(C)(C)C)C(C)(C)c1cn(C)c2ccccc12 [Compound 1, hemiasterlin] | active | 19 ± 7 | 89 ± 1 | active | 1300 ± 50 | active | 14 ± 4 | 66 ± 4 | active | 38 ± 4 | 92 ± 2 | – | – | – | – | –
2 | CN[C@H](C(=O)N[C@H](C(=O)N(C)[C@H](/C=C(\C)C(=O)O)C(C)C)C(C)(C)C)C(C)(C)c1ccccc1 [Compound 2, taltobulin] | active | 0 ± 0 | 30 ± 1 | active | 1200 ± 10 | active | 29 ± 9 | 60 ± 2 | active | 38 ± 6 | 63 ± 1 | 0.1 ± 0.05 | 0.2 ± 0.5 | 0.2 ± 0.1 | 0.3 ± 0.1 | nanomolar IC50 values
3 | CN[C@H](C(=O)N[C@H](C(=O)N(C)c1cccc(C(=O)O)c1)C(C)C)C(C)(C)c1ccccc1.O=C(O)C(F)(F)F [Compound 3, 3-((S)-N,3 Dimethyl-2-((S)-3-methyl-2-(methylamino)-3-phenylbutanamido)butanamido) benzoic acid trifluoroacetate] | – | – | 7 ± 3 | – | > 20000 | – | – | 2 ± 1 | – | – | 0 ± 0 | > 10000 | 150 ± 20 | 4700 ± 500 | 1900 ± 500 | –
4 | CN[C@H](C(=O)N[C@H](C(=O)N(C)c1cc(C(=O)O)ccc1C)C(C)C)C(C)(C)c1ccccc1.O=C(O)C(F)(F)F [Compound 4, 3-((S)-N,3-Dimethyl-2-((S)-3-methyl-2-(methylamino)-3-phenylbutanamido)butanamido)-4-methylbenzoic acid trifluoroacetate] | – | – | 0 ± 0 | – | > 20000 | – | – | 9 ± 1 | – | – | 3 ± 1 | > 10000 | 290 ± 50 | 5300 ± 600 | 2700 ± 200 | –
5 | CN[C@H](C(=O)N[C@H](C(=O)N(C)c1cc(C(=O)O)ccc1OC)C(C)C)C(C)(C)c1ccccc1.O=C(O)C(F)(F)F [Compound 5, 3-((S)-N,3-Dimethyl-2-((S)-3-methyl-2-(methylamino)-3-phenylbutanamido)butanamido)-4-methoxybenzoic acid trifluoroacetate] | – | – | 8 ± 2 | – | > 20000 | – | – | 0 ± 0 | – | – | 0 ± 0 | > 10000 | > 10000 | > 10000 | > 10000 | –
6 | CN[C@H](C(=O)N[C@H](C(=O)N(C)[C@H](c1nc(C(=O)O)co1)C(C)C)C(C)C)C(C)(C)c1ccccc1 [Compound 8, 2-((S)-1-((S)-N,3-Dimethyl-2-((S)-3-methyl-2-(methylamino)-3-phenylbutanamido)butanamido)-2-methylpropyl)oxazole-4-carboxylic acid trifluoroacetate] | – | – | – | – | – | – | – | – | – | – | – | > 10000 | > 10000 | > 10000 | > 10000 | –
